# Compound activity: PubChem, several laboratories
# Sampled rows, rich in hits. Any-hit rate of the full collection: about 3%.
# UBC13 polyUb: inhibitors of human UBC13 polyubiquitin chain formation; inhibition, % at 20 µM; TR-FRET; 0.47% of 330,000 active; in the data active means inhibition above about 45%, passing the limit was not always enough
# Target sequence (P61088 whole entry, looked up): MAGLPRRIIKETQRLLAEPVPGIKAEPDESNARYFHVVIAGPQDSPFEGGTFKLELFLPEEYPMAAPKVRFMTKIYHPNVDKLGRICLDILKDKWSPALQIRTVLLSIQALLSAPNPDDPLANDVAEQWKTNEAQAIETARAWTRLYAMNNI
# Apaf1 inhib: human Apaf-1 inhibition. reconstituted apoptosome caspase-3 activity, DEVD-Rh110 fluorescence. O14727. 0.71% of 330,000 active. inhibition, % at 20 µM. AID 489030; active means inhibition of at least 40% at 20 µM;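 further: plate controls were DMSO wells for no effect and DEVD-CHO caspase inhibitor wells for full effect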
#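 Material: reconstituted apoptosome with Apaf-1, cytochrome c, caspase-9, procaspase-3, dATP. Technique: Rh110 fluorescence intensity. Buffer or medium: pH 7.5 Hepes buffer with CHAPS, BSA, DTT. Times: 30 min plus 50 min, RT.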
# UCH37 inh: blocks the human deubiquitinase UCH37; inhibition, % (no concentration beside the values); AID 588478; purified proteasome/UCH37, Ub-AMC cleavage fluorescence; 0.33% of 330,000 active;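 active means mean inhibition over replicate wells above about 20%, limit read from the data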;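 further: 0% = compound-free wells with enzyme and 100% = wells lacking proteasome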
# Target sequence (Q9Y5K5 whole entry, looked up): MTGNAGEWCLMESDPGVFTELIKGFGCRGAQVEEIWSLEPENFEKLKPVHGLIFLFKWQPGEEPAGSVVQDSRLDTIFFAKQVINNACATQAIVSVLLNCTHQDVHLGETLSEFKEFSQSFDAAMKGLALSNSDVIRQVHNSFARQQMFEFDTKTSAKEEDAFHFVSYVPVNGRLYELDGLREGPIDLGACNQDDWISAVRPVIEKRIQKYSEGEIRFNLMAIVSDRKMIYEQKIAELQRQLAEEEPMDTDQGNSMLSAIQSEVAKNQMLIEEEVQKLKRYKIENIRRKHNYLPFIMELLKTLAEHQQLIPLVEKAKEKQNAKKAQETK
#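 system = Proteasome-associated human UCH37 deubiquitinase | amount = 0.15 nM proteasome as dispensed | medium = pH 7.4 Tris-HCl (50 mM) with ovalbumin, ATP-MgCl2, DTT | incubation = 30 min preincubation with enzyme, 25 min cleavage at room temperature | detection = AMC fluorescence 355/460 nm | read-out basis = percent inhibition | controls = no-proteasome and no-compound wells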
# MEKK3 PB1 HTS: raises or lowers MEK5 binding to the human MEKK3 PB1 domain | binding response (% of control), % at 10 µM | bead-based flow cytometry, Alexa488-MEK5 binding to MEKK3; actives lie on both sides; 0 = blocked by unlabeled MEK5, 100 = vehicle | 1.4% of 290,000 active | Q99759 | AID 1529;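 active means binding response more than 3 SD above or below the average of its plate-row segment, actives on both sides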;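 further: Alexa488 bead fluorescence after subtracting the streptavidin-only scavenger bead signal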
# MEKK2wt PB1 HTS: raises or lowers MEK5 binding to wildtype human MEKK2 PB1 domain; Q9Y2U5; bead flow cytometry, Alexa488-MEK5 binding to MEKK2 WT; actives lie on both sides; binding response (% of control), % at 10 µM; 1.1% of 290,000 active; in the data active means binding response below about 67% or above about 130%
# MEKK2mut PB1 HTS: signal of MEK5 binding to mutant human MEKK2 PB1 domain; bead flow cytometry, Alexa488-MEK5 binding to MEKK2 mutant; 0.35% of 290,000 active; percent response, % at 10 µM; AID 1530; in the data active means percent response above about 24%, passing the limit was not always enough
# MEKK2wt confirm: raises or lowers MEK5 binding to wildtype human MEKK2, retest; shares compounds with MEKK3 PB1 HTS; bead flow cytometry, Alexa488-MEK5 binding to MEKK2 WT; actives lie on both sides; binding response (% of control), % at 10 µM; 2.4% of 5,900 active; in the data active means binding response below about 16% or above about 210%; inactive means in between
# MEKK2mut-MEK5: signal of MEK5 binding to mutant human MEKK2, retest; shares compounds with MEKK3 PB1 HTS; bead flow cytometry, Alexa488-MEK5 binding to MEKK2 mutant; percent response, % at 10 µM; 2% of 5,900 active; AID 1893; in the data active means percent response mostly above about 71%, no sharp cut-off; inactive means mostly below about 38%;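 further: higher means compound restores mutant binding toward wildtype level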
# MEKK3 confirm: MEKK3-MEK5 PB1 inhibition, single concentration confirmation. shares compounds with MEKK3 PB1 HTS. 1.8% of 5,900 active. binding response (% of control), % at 10 µM. bead flow cytometry, Alexa488-MEK5 binding to MEKK3; stronger effect = lower value;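 active means binding response below 72% of control, or above a set upper limit, though filed actives all read lower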;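 further: 100% = DMSO only wells and 0% = binding blocked by excess unlabeled MEK5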
# An asterisk follows results filed as active; · = no result given; [ ] = another dose, or the depositor's remark.
SMILES,UBC13 polyUb,Apaf1 inhib,UCH37 inh,MEKK3 PB1 HTS,MEKK2wt PB1 HTS,MEKK2mut PB1 HTS,MEKK2wt confirm,MEKK2mut-MEK5,MEKK3 confirm
c1ccc(C[C@H]2CN=C(Nc3ccccc3)N2CCC2CCCC2)cc1,40,23,-2,·,·,·,·,·,·
Cc1cc(Sc2nc(N(C)C)nc(N(C)C)n2)nc(Cl)n1,5,-2,1,137*,121,5,107,1,103
O=C(Nc1ccon1)c1cccc(C(F)(F)F)c1,0,-11,1,70*[inhibitor],77,-3,96,-4,102
Cc1ccc(Oc2cc([N+](=O)[O-])cc3c2C(=O)Nc2ccccc2O3)cc1,-10,9,5,130*,94,-2,95,-4,100
CCC(c1nc2ccccc2c(=O)n1CCCn1ccnc1)N1C(=O)c2ccccc2C1=O (centres undefined),0,-4,-1,77*[inhibitor],85,-12,101,-2,103
Cc1cccc(Nc2nnc(SCC(=O)NC3CCCc4ccccc43)s2)c1 (centres undefined),0,24,6,3.0*[inhibitor],3.0*[inhibitor],-4,104,-4,100
Cc1c(CN(C)C)c2c(n1C)C(=O)c1ccc(Br)cc1-2,-161,6,5,99,100,0,·,·,·
CCOC(=O)C(=CNc1ccc(NC2=NCC(C)S2)cc1)C(=O)OCC (centres undefined),·,·,-1,138*,112,1,110,5,101
O=C(c1ccc2c(c1)OCO2)[C@@H]1[C@@H]2C(=O)N(C3CCCCC3)C(=O)[C@@H]2C2c3ccccc3C=CN21 (some centres undefined),·,·,-3,104,100,6,·,·,·
N#CC(C#N)=C1C=CC=CN1/C(=C\c1ccco1)C(=O)c1ccc(Br)cc1,·,·,-9,137*,106,1,100,-2,102
CSCC[C@H](NC(=O)Cc1ccc(Cl)cc1)C(=O)N1CCC2(CC1)NCCc1[nH]cnc12,3,8,1,96,97,-1,·,·,·
CC(NCCCOc1cccc2ccccc12)c1ccccc1 (centres undefined),18,24,4,107,175*,18,156,26,110
CCN(Cc1ccccc1)c1ccc(/C=N/NC(=S)NC(C)C)cc1,8,12,·,59*[inhibitor],82,-1,146,19,107
CCOc1ccc(-c2nc3ccccc3c(=O)o2)cc1,7,-4,-84,102,102,-1,·,·,·
CCOc1ccc(OCCSc2nnnn2C2CCCCC2)cc1,3,20,1,·,·,·,·,·,·
COc1ccccc1N1CCN(C(=O)CCCCCn2c(=O)[nH]c3ccsc3c2=O)CC1,22,-12,3,109,107,-1,·,·,·
O=C(COc1ccc2ccc(=O)oc2c1)N1CC[C@@]2(O)CCCC[C@H]2C1,4,-13,-35,2.0*[inhibitor],1.0*[inhibitor],-24,107,5,113
Cc1n[nH]c(=O)n1-c1ccc(OCc2ccccc2)cc1,3,6,4,97,98,2,·,·,·
Cc1ccc(/C=N/NC(=O)c2cccc([N+](=O)[O-])c2)o1,·,·,·,133*,105,4,115,10,104
COc1cccc(Nc2nc(-c3sc(NC(=O)c4ccccc4)nc3C)cs2)c1,12,8,-21,107,143*,15,119,12,102
CC[N+](C)(C)CC/C=C1/c2ccccc2Sc2ccc(Cl)cc21,15,-4,2,104,111,5,·,·,·
O=C(Cn1c(=O)n(-c2ccccc2)c(=O)c2oc3ccccc3c21)Nc1ccccc1,-3,1,3,131*,103,0,106,4,102
FC(F)(F)c1ccc(-c2nnc(-c3ccccn3)c(-c3ccccn3)n2)nc1,0,1,7,61*[inhibitor],66,-37,106,3,103
CCOC(=O)c1csc(-c2sccc2Br)n1,-26,-10,4,97,96,-7,·,·,·
Nc1ccc(Sc2nnnn2-c2ccccc2)c(Cl)c1,4,-13,4,1.0*[inhibitor],-3.0*[inhibitor],-26,100,-2,102
SMILES,UBC13 polyUb,Apaf1 inhib,UCH37 inh,MEKK3 PB1 HTS,MEKK2wt PB1 HTS,MEKK2mut PB1 HTS,MEKK2wt confirm,MEKK2mut-MEK5,MEKK3 confirm
O=C(CCCC(=O)OCC(F)(F)C(F)F)Nc1ccccc1F,1,-5,-2,98,92,-6,·,·,·
Cc1cccc(NC(=O)COc2coc(CN3CCN(Cc4ccccc4)CC3)cc2=O)c1,0,4,3,·,·,·,·,·,·
O=C(COC(=O)c1n[nH]c(=O)c2ccccc12)c1ccccc1,0,4,3,97,99,0,·,·,·
CN(c1ccccc1)S(=O)(=O)c1cccc(NC(=O)CCNC(=O)c2ccc(Cl)cc2)c1,12,6,0,·,·,·,·,·,·
COc1ccc2c(c1)[nH]c1c(N3CCN(Cc4ccc5c(c4)OCO5)CC3)ncnc12,-1,13,-8,114,152*,8,146,33,107
CCOc1ccc2[nH]c(=O)c(CN(CCCN3CCOCC3)C(=O)Nc3ccc(F)cc3)cc2c1,·,·,4,·,·,·,·,·,·
CC[n+]1c(/C=C(\C)SC)sc2ccccc21,-2,-7,8,94,102,0,·,·,·
O=C(CCc1ccccc1)c1c(O)cc(O)cc1O,5,2,5,110,109,7,·,·,·
O=C(O)CCC(=O)NCCc1cccc(Cl)c1,0,-17,3,116,109,0,·,·,·
